Bioassay records deposited in PubChem by Johns Hopkins Ion Channel Center.
MrgX1 allo act = human MrgX1 positive allosteric modulation, primary screen | Q96LB2 | B-score at 10 µM | AID 588675 | actives 0.63% (n = 310,000) | MrgX1-HEK293, Fluo-4 calcium flux, FDSS; stronger effect = higher value;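 active means plate-corrected calcium response at least 3 library SD above typical, normal starting fluorescence, not activating the receptor alone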;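 further: compound read alongside a low EC10 to EC30 dose of BAM8-22 agonist; peak minus trough fluorescence over baseline measured at the second addition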
Target sequence (Q96LB2 whole entry, looked up): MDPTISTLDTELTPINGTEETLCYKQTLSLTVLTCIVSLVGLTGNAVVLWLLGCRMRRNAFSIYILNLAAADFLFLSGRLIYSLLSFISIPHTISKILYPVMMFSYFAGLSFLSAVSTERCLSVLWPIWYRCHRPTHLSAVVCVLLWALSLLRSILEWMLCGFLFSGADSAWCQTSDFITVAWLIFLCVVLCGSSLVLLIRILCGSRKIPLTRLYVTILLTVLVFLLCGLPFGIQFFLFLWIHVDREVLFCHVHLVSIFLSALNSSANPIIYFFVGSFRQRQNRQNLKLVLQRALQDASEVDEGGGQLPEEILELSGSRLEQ
MrgX1 antag = blocks BAM8-22 activation of human MrgX1 receptor; actives 1.3% (n = 310,000); B-score at 10 µM; MRGX1-HEK293 calcium flux, Fluo-4, BAM8-22 antagonism; stronger effect = lower value; AID 588676; Q96LB2;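 active means calcium-response B-score plate-corrected more than 3 library SD below zero, starting fluorescence within 5 deviations, no agonist response on first addition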;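 further: peak minus trough fluorescence over baseline after final BAM8-22 challenge near maximal dose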
RGS4 inh = human RGS4 inhibition; P49798; HEK293 M3R/RGS4 inducible, Fluo-4 calcium flux; stronger effect = higher value; triggered by carbachol at its EC20; actives 0.45% (n = 310,000); B-score at 10 µM; AID 463165;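 active means B-score, a plate-corrected calcium signal, over three deviations above library mean, with baseline fluorescence within five deviations of library mean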;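 further: RGS4 expression induced by doxycycline in cells with stable M3 receptor; B-score is computed from the integrated fluorescence ratio over baseline after carbachol; higher B-score means a larger calcium signal and so more RGS4 inhibition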
Target sequence (P49798 whole entry, looked up): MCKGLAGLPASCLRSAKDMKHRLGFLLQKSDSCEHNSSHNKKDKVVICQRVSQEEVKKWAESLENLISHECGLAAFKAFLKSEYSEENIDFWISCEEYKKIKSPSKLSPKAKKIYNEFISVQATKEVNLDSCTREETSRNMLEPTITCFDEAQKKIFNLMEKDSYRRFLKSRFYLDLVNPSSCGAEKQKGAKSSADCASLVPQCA
RGS4 act = potentiators or activators of RGS4 | B-score at 10 µM | AID 463111 | actives 0.92% (n = 310,000) | HEK293 M3R/inducible RGS4, carbachol calcium flux Fluo4; stronger effect = lower value;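 active means B-score of the integrated calcium signal more than 4 SD below the library mean, with starting fluorescence not abnormally high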;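 further: negative B-score means reduced calcium response which marks RGS4 activation or potentiation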
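Assay system: HEK293 FlpIn-TREx cells, stable M3R, doxycycline-inducible RGS4 / Probe or stimulus: carbachol, ECmax concentration / Times: overnight RGS4 induction, 30 min dye load 37 °C, 20 min compound RT / Signal: kinetic calcium fluorescence imaging with Fluo4-AM dye, 2 µM / Measure: Agonist-evoked peak-minus-minimum fluorescence over baseline, integrated ratio, B score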
MrgX1 ag = agonists of human MrgX1 receptor | MrgX1-HEK293 cells, Fluo-4 calcium fluorescence, agonist mode; stronger effect = higher value | B-score at 10 µM | actives 0.44% (n = 310,000) | AID 588627;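 active means calcium response B-score plate-corrected fluorescence ratio at least 3 library SD, with starting fluorescence B-score inside 5 SD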
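Material: HEK293 cells stably expressing human MrgX1 receptor | Quantity: 15,000 cells per well | Times: Cells plated overnight, dye loaded 0.5 h 37 °C, 0.5 h room temperature | Measured by: Kinetic Fluo-4 NW fluorescence of intracellular calcium | Control set: Positive and negative controls per plate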
RGS4 inh valid = validation of RGS4 inhibitors; shares compounds with RGS4 inh; calcium response, % at 10 µM; AID 492999; HEK293 M3R/RGS4, carbachol calcium Fluo-4 fluorescence; carbachol added at its EC20; 0 = buffer wells, 100 = carbachol control; actives 65% (n = 1,700);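 active means duplicate-averaged calcium response above the buffer-only control mean plus 5 SD of those controls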;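 further: integrated fluorescence ratio F max minus min over baseline F0; higher response in RGS4-induced cells means RGS4 inhibition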
RGS4 uninduced = counter-screen for RGS4 inhibitors: effect in non-induced cells; actives 20% (n = 1,900); activity (percent), % at 10 µM; HEK293 M3R non-induced, carbachol calcium Fluo-4; submaximal (EC20) carbachol stimulus; buffer wells 0%, carbachol control wells 100%; shares compounds with RGS4 inh; AID 493000; call rule not given here;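 further: RGS4 induction absent so cells express M3R without RGS4; higher means more calcium signal and flags a non-specific hit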
RGS4 inh ctr2 = second RGS4 inhibitor counter-screen in uninduced cells lacking carbachol | AID 493001 | actives 22% (n = 1,900) | shares compounds with RGS4 inh | calcium response (agonist-mode artifact), % at 10 µM | HEK293 M3R/RGS4 non-induced, Fluo-4 calcium, no carbachol; normalised: buffer wells 0%, carbachol wells 100%;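 active means duplicate-averaged calcium rise in uninduced cells above buffer wells' mean plus 5 SD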
An asterisk follows results filed as active; i = inactive; x = no result shown. An excerpt weighted towards active compounds, which were near 3.5% of everything screened.

SMILES | MrgX1 allo act | MrgX1 antag | RGS4 inh | RGS4 act | MrgX1 ag | RGS4 inh valid | RGS4 uninduced | RGS4 inh ctr2
CCC(=O)Nc1cccc(NC(=O)c2ccc3c(c2)OCCO3)c1 | i | i | i | i | i | i | i | i
Cc1ccc(-c2nn(-c3ccccc3)cc2/C=N/n2c(-c3cccs3)n[nH]c2=S)cc1 | i | i | i | i | i | x | x | x
O=[N+]([O-])/C=C\c1ccc(N2CCOCC2)cc1 | i | i | 34.8* | i | 41.2* | 88.0%* | 94.5%* | 35.0%*
CCOC(=O)Cc1csc(NC(=O)C(NC(=O)C2CCC(C)CC2)C(C)C)n1 (configuration not stated) | i | i | i | i | i | x | x | x
CC(C)C(NC(=O)c1ccc(Cl)cc1)C(=O)NC1=NCCS1 (configuration not stated) | i | i | i | i | i | x | x | x
CCc1nc(SCC(=O)Nc2ccc(Br)cn2)n[nH]1 | i | i | i | i | i | x | x | x
CCCCc1nc2n[nH]c(N)c2c2c1CSC(C)(C)C2 | i | i | 4.67* | i | i | i | i | i
CCOC(=O)/C(=C\c1cn(C)c2ccccc12)[N+](=O)[O-] | i | -4.6* | 5.8* | i | i | 34.0%* | i | 20.0%*
COc1ccc(N/C=C2\CCOC2=O)cc1 | i | i | i | i | i | x | x | x
CC(=O)OCCCN1c2ccccc2Nc2nnc(-c3ccccc3)cc21 | i | i | i | i | i | x | x | x
CCc1cc(C)cc(OCCOc2ccccc2/C=N/NC(C)=O)c1 | i | i | i | i | i | x | x | x
CCN(CC(=O)Nc1ccc(NC(C)=O)cc1)C(=O)c1ccccc1SCc1c(C)noc1C | i | i | i | i | i | x | x | x
O=C(c1cc(-c2ccccc2Cl)nc2ccccc12)N1CCC1 | i | i | i | i | i | x | x | x
O=C1Nc2ccccc2C1=Nc1ccc(F)cc1 | i | i | i | i | i | x | x | x
CCOC(=O)C1CCN(C(c2cc3c(C)ccc(C)c3[nH]c2=O)c2nnnn2C2CCCCC2)CC1 (configuration not stated) | i | i | i | i | i | i | i | i
COc1cc2c(cc1OC)-c1cc(Nc3ccc(F)cc3)nc(=O)n1CC2 | i | i | i | i | i | i | i | i
CCCCn1c(SCC(=O)Nc2ccc(OC)cc2)nc2ccc(N3CCOCC3)cc2c1=O | i | i | i | i | i | x | x | x
O=S(=O)(/N=C(\Sc1ccccc1)c1ccccc1)c1ccc(Cl)cc1 | i | i | i | i | i | x | i | 27.0%*
C=CCn1nc([N+](=O)[O-])nc1Sc1cccc2cccnc12 | i | i | 6.15* | i | i | 30.5%* | i | i
COc1ccc(-c2csc(Nc3cc(C)ccn3)n2)cc1OC | i | i | i | i | i | i | i | i
c1ccc(CC2CCN(c3ncnc4sccc34)CC2)cc1 | x | x | i | i | x | x | x | x
N#CC1(NC(=O)COC(=O)Cn2[nH]c(=O)c3ccccc3c2=O)CCCCC1 | i | i | i | i | i | x | x | x
CCN(C(=O)COC(=O)c1ccc(Cl)c(N)c1)C1CCS(=O)(=O)C1 (configuration not stated) | i | i | i | i | i | x | x | x
Cc1[nH]c2ccc(Br)cc2c(=O)c1CN1CCCCCC1 | i | i | i | i | i | x | x | x
COc1cc(/C=C2/C(=O)NN(c3cccc(C)c3)C2=O)ccc1OC(=O)c1ccco1 | i | i | 6.82* | i | i | 16.0%* | 31.0%* | i
SMILES | MrgX1 allo act | MrgX1 antag | RGS4 inh | RGS4 act | MrgX1 ag | RGS4 inh valid | RGS4 uninduced | RGS4 inh ctr2
CCOC(=O)Cn1cc(/C=C/[N+](=O)[O-])c2ccccc21 | i | i | 17.1* | i | 33.2* | 56.0%* | 61.0%* | 14.5%*
CCC(C)[C@H](NC(=O)NC(C)C)C(=O)O (some centres not stated) | i | i | i | i | i | x | x | x
Cc1ccc(S(=O)(=O)/N=C(\Sc2ccccc2)c2ccccc2)cc1 | i | i | 21.6* | i | i | 22.0%* | i | 25.5%*
COC(CNC(=O)C(=O)NCC1OCCN1C(=O)c1ccc(Cl)cc1)OC (configuration not stated) | i | i | i | i | i | x | x | x
CC(Nc1[nH]c(=O)n(C)c(=O)c1N=O)c1ccccc1 (configuration not stated) | i | i | i | i | i | x | x | x
O=C1Nc2ccccc2/C1=N/N=C/c1ccc(-c2ccc([N+](=O)[O-])cc2)o1 | x | x | 4.83* | i | x | 7.5%* | 35.0%* | i
CCCn1c(N)c(N(CCOC)C(=O)c2cccc(Cl)c2)c(=O)[nH]c1=O | i | i | i | i | i | x | x | x
CCOC(=O)CSC1=NC(=O)/C(=C/c2ccc(Br)cc2)S1 | i | i | i | i | i | x | 36.5%* | i
CCOCCCNC(=S)N(CCO)Cc1cc2cc3c(cc2[nH]c1=O)OCCO3 | i | i | i | i | i | i | i | i
CCOC(=O)c1ccc(N2C(=O)c3n[nH]c(-c4ccco4)c3C2c2cccc([N+](=O)[O-])c2)cc1 (configuration not stated) | i | i | 6.65* | i | i | i | i | i
CCOC(=O)[C@@H]1[C@H]2COc3ccccc3[C@@H]2N2C(=O)N(c3ccc(C(F)(F)F)cc3)C(=O)[C@]12C | i | i | i | i | i | i | i | i
O=C(Nc1nc(-c2cccc3ccccc23)cs1)c1cnccn1 | i | i | 5.45* | i | i | 28.5%* | 34.5%* | i
O=C(CCN1Cc2ccccc2C1)c1ccc2c(c1)OCCO2 | i | i | 16.9* | i | i | 95.0%* | i | 23.0%*
CCOC(=O)C1CCN(C(c2cc3ccc(C)c(C)c3[nH]c2=O)c2nnnn2C2CCCCC2)CC1 (configuration not stated) | i | i | i | i | i | i | i | 19.0%*
COC(=O)c1cc(C)nc2c1C(=O)C(=O)C=C2N1CCOCC1 | i | i | 21.4* | i | i | 34.0%* | i | i
CCOC(=O)c1sc(N2C(=O)C(O)=C(C(=O)c3ccco3)C2c2cccc([N+](=O)[O-])c2)nc1C (configuration not stated) | i | i | i | i | i | i | i | i
Cc1csc(NC(=O)CSCC(=O)O)c1-c1nc2ccccc2s1 | i | i | 10.7* | i | i | 34.5%* | 50.5%* | i
Cn1c(=O)c2c(nc(N3CCCCCC3)n2CC(O)COc2ccccc2)n(C)c1=O (configuration not stated) | i | i | i | i | i | x | x | x
O=C(Nc1ccc(S(=O)(=O)N2CCCC2)cc1)c1ccc(OCC2CCCO2)cc1 (configuration not stated) | i | i | i | i | i | x | x | x
Cc1cc(OC(C)C(=O)NCCCn2ccnc2)c2c(C)c(C)c(=O)oc2c1 (configuration not stated) | i | i | i | i | i | x | x | x
